# ChEMBL document CHEMBL3102784, “Salicylanilide diethyl phosphates: synthesis, antimicrobial activity and cytotoxicity” (Bioorg Med Chem, 2014)
# Columns and labels:
# Assay type in all cases: functional
# [1] = system: Mycobacterium tuberculosis; test: Antimycobacterial activity against isoniazid, rifamycin, streptomycin, ethambutol and ofloxacin, clofazimine-resistant Mycobacterium tuberculosis Praha 4 after 21 days; details: Praha 4, 504 h
# In short: (§1)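 Drug-resistant M. tuberculosis strains (MDR, one XDR), inoculum dilution 10^3. MIC by micromethod in Šula's semisynthetic medium at 37 °C, compounds in DMSO, concentration series as for the drug-susceptible strain. Read after 14 and 21 days.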
# [2] = system: Mycobacterium tuberculosis; test: Antimycobacterial activity against isoniazid, rifamycin, streptomycin, ethambutol, clofazimine, ofloxacin, gentamicin and amikacin-resistant Mycobacterium tuberculosis Praha 131 after 21 days; details: Praha 131, 504 h; in short: as §1
# [3] = system: Mycobacterium tuberculosis; test: Antimycobacterial activity against isoniazid, rifamycin, streptomycin, ethambutol, clofazimine, ofloxacin, gentamicin and amikacin-resistant Mycobacterium tuberculosis Praha 131 after 14 days; details: Praha 131, 336 h; in short: as §1
# [4] = system: Mycobacterium tuberculosis; test: Antimycobacterial activity against isoniazid, rifamycin, streptomycin, ethambutol and ofloxacin, clofazimine-resistant Mycobacterium tuberculosis Praha 4 after 14 days; details: Praha 4, 336 h; in short: as §1
# [5] = system: Mycobacterium tuberculosis; test: Antimycobacterial activity against isoniazid, rifamycin and streptomycin-resistant Mycobacterium tuberculosis 9449/2006 after 14 days; details: 9449/2006, 336 h; in short: as §1
# [6] = system: Mycobacterium tuberculosis; test: Antimycobacterial activity against isoniazid, rifampicin, rifabutin, streptomycin and ethambutol-resistant Mycobacterium tuberculosis 234/2005 after 21 days; details: 234/2005, 504 h; in short: as §1
# [7] = system: Mycobacterium tuberculosis; test: Antimycobacterial activity against isoniazid, rifamycin, streptomycin, ethambutol and clofazimine-resistant Mycobacterium tuberculosis Praha 1 after 14 days; details: Praha 1, 336 h; in short: as §1
# [8] = system: Mycobacterium tuberculosis; test: Antimycobacterial activity against isoniazid, rifamycin, streptomycin, ethambutol and clofazimine-resistant Mycobacterium tuberculosis Praha 1 after 21 days; details: Praha 1, 504 h; in short: as §1
# [9] = system: Mycobacterium tuberculosis; test: Antimycobacterial activity against isoniazid, rifamycin and streptomycin-resistant Mycobacterium tuberculosis 9449/2006 after 21 days; details: 9449/2006, 504 h; in short: as §1
# [10] = system: Mycobacterium tuberculosis; test: Antimycobacterial activity against isoniazid, rifampicin, rifabutin, streptomycin and ethambutol-resistant Mycobacterium tuberculosis 234/2005 after 14 days; details: 234/2005, 336 h; in short: as §1
compound,measurement,setting,value
CCOP(=O)(OCC)Oc1cc(Cl)ccc1C(=O)Nc1ccc(C(F)(F)F)cc1,MIC,[1],1 µM
same,MIC,[2],1 µM
same,MIC,[3],1 µM
same,MIC,[4],1 µM
same,MIC,[5],1 µM
same,MIC,[6],1 µM
same,MIC,[7],1 µM
same,MIC,[8],1 µM
same,MIC,[9],1 µM
same,MIC,[10],1 µM
CCOP(=O)(OCC)Oc1ccc(Br)cc1C(=O)Nc1ccc(Cl)c(Cl)c1,MIC,[1],1 µM
same,MIC,[2],1 µM
same,MIC,[3],1 µM
same,MIC,[4],1 µM
same,MIC,[5],1 µM
same,MIC,[6],1 µM
same,MIC,[7],1 µM
same,MIC,[8],1 µM
same,MIC,[9],1 µM
same,MIC,[10],1 µM
CCOP(=O)(OCC)Oc1ccc(Br)cc1C(=O)Nc1ccc(C(F)(F)F)cc1,MIC,[1],1 µM
same,MIC,[2],1 µM
same,MIC,[3],1 µM
same,MIC,[4],1 µM
same,MIC,[5],1 µM
same,MIC,[6],1 µM
same,MIC,[7],1 µM
same,MIC,[8],1 µM
same,MIC,[9],1 µM
same,MIC,[10],1 µM
CCOP(=O)(OCC)Oc1ccc(Cl)cc1C(=O)Nc1ccc(Cl)c(Cl)c1,MIC,[1],1 µM
same,MIC,[2],1 µM
same,MIC,[3],1 µM
same,MIC,[4],1 µM
same,MIC,[5],1 µM
same,MIC,[6],1 µM
same,MIC,[7],1 µM
same,MIC,[8],1 µM
same,MIC,[9],1 µM
same,MIC,[10],1 µM
CCOP(=O)(OCC)Oc1ccc(Cl)cc1C(=O)Nc1ccc(C(F)(F)F)cc1,MIC,[1],1 µM
same,MIC,[2],1 µM
same,MIC,[3],1 µM
same,MIC,[4],1 µM
same,MIC,[5],1 µM
same,MIC,[6],1 µM
same,MIC,[7],1 µM
same,MIC,[8],1 µM
same,MIC,[9],1 µM
same,MIC,[10],1 µM
NNC(=O)c1ccncc1 [ISONIAZID],MIC,[1],16 µM
same,MIC,[2],16 µM
same,MIC,[3],16 µM
same,MIC,[4],16 µM
same,MIC,[5],16 µM
same,MIC,[6],16 µM
same,MIC,[7],16 µM
same,MIC,[8],16 µM
same,MIC,[9],16 µM
same,MIC,[10],16 µM
